Screens deposited in PubChem by Sanford-Burnham Center for Chemical Genomics.
An excerpt weighted towards active compounds, which were near 0.64% of everything screened.
TNAP act hi DEA = TNAP activators at high phosphate acceptor level, primary screen, biochemical, luminescence, uHTS; 200,000 tested, under 10 active; activation factor at 20 µM; purified TNAP, CDP-star luminescence, 1 M DEA, 30 min; active compounds read high; 0 = EDTA background, 1 = DMSO-only activity; AID 1136, 2008; Alkaline phosphatase, tissue-nonspecific isozyme (Homo sapiens), P05186;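 active = activation factor at least 2 at 20 µM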
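system = human TNAP | amount = enzyme diluted 1/800 final | reagent = 100 µM CDP-star substrate | signal = luminescent substrate turnover signal | dosing = one dose, 20 µM | benchmarks = EDTA negative control, DMSO positive control | measure = activation factor | timing = 30 min reaction, room temperature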
TNAP inh hi DEA = human TNAP enzyme inhibitors, primary screen, biochemical, luminescent, high phosphate acceptor level, uHTS; Alkaline phosphatase, tissue-nonspecific isozyme (Homo sapiens), P05186; purified TNAP, CDP-star luminescence, 1 M DEA; inhibition, % at 20 µM; 200,000 compounds, 0.03% hits; AID 1135, 2008;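 active = over 50% inhibition of tissue-nonspecific alkaline phosphatase at 20 µM in the single-dose screen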;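 note: plate controls were DMSO wells for no effect and EDTA-quenched wells as full inhibition for full effect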
PMI act hi M6P = human PMI activators, high substrate, primary screen, biochemical, fluorescence intensity, near-saturating mannose 6-phosphate | coupled PMI enzyme assay, resazurin fluorescence, 20 min; active compounds read high; 1 = untreated enzyme, 0 = substrate-free blank | activation factor at 20 µM | 190,000 compounds, 0.34% hits | AID 1216, 2008;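 active = activation factor of 2 or more at 20 µM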
Target sequence (P34949 whole entry, looked up): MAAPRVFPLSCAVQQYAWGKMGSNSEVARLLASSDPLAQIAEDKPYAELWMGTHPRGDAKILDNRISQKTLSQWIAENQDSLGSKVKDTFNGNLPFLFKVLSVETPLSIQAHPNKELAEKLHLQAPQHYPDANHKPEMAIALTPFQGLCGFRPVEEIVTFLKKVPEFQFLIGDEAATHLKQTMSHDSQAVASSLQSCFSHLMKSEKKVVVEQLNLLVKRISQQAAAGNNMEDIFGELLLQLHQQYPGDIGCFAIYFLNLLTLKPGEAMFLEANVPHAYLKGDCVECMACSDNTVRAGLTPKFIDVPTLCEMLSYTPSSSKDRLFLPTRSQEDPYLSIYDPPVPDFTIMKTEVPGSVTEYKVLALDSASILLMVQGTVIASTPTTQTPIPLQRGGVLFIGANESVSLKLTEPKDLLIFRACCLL
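Test system: human phosphomannose isomerase with PGI, G6PDH, diaphorase coupling enzymes; Amount: PMI at 15 ng/mL final; Reagent: Mannose-6-phosphate 1.0 mM (near-saturating) plus 0.22 mM NADP+; Timing: 20 min, room temperature; Technique: resorufin fluorescence at Ex 544/Em 590 nm; Dosing: 20 µM single dose.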
PMI activator = activators of human PMI, primary screen, biochemical, fluorescence intensity, near-Km mannose 6-phosphate. Mannose-6-phosphate isomerase (Homo sapiens), P34949. 190,000 compounds, 0.005% hits. AID 1214, 2008. activation factor at 20 µM. purified human PMI, coupled resazurin fluorescence, 20 min; active compounds read high; 1 = vehicle control, 0 substrate-free wells;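 active = activation factor of 2 or more at 20 µM, relative to plate controls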
TNAP inh noacc = human TNAP enzyme inhibitors, primary screen, biochemical, luminescent, no phosphate acceptor, uHTS | Alkaline phosphatase, tissue-nonspecific isozyme (Homo sapiens), P05186 | purified TNAP, CDP-star luminescence, 30 min | inhibition, % at 20 µM | 200,000 compounds, 0.26% hits | AID 1012, 2008;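 active = tissue-nonspecific alkaline phosphatase inhibition above about 50% at 20 µM in the single-dose screen, limit read from the data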;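 note: 0% = DMSO negative control and 100% = EDTA positive control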
An asterisk follows results filed as active; · = no result shown.

SMILES	TNAP act hi DEA	TNAP inh hi DEA	PMI act hi M6P	PMI activator	TNAP inh noacc
CCOc1cc(/C=N/O)ccc1OS(=O)(=O)c1ccc(C)cc1	1	-1	0.8	0.8	0
COC(=O)Cc1cc(=O)[nH]c(Nc2nc3ccccc3o2)n1	1	-4	0.8	0.8	75*
CCOC(=O)C1(Cc2ccccc2)CCN(Cc2ccc3c(c2)OCCO3)CC1	1.1	-6	1	1	-4
O=C(O)C1Nc2c(O)cc(Cl)c([N+](=O)[O-])c2C2C=CCC12 (configuration not stated)	0.7	31	2.2*	1.7	65*
COc1ccc(-c2nc3n(n2)C(=O)CC(c2ccco2)S3)cc1 (configuration not stated)	1	0	1.3	1.1	76*
CCn1c2ccccc2c2cc(CN3CCN(Cc4cc(OC)ccc4O)CC3)ccc21	1.1	-6	0.8	0.8	-15
COc1ccc(OC)c(C(=O)CSc2nc3ncccc3[nH]2)c1	1	-2	0.7	0.9	63*
O=C(O)CCn1cc(C2CC(c3ccccc3)=NN2c2ccccc2)c(-c2ccccc2)n1 (configuration not stated)	1.1	-6	0.8	1.1	-17
O=C(Nc1ccc(C(=O)N2CCOCC2)cc1)c1cccs1	1.1	-9	1.2	1.1	-6
O=C(O)c1cc(-c2cccc([N+](=O)[O-])c2)n[nH]1	1	-3	1	1.1	41
CC(=O)c1sc2nc(-c3cccs3)ccc2c1N	1.1	-10	2.1*	1.7	12
O=C(O)c1cc(-c2ccc(Cl)cc2)n[nH]1	1	-3	0.9	1	83*
CCSCc1nnc(SCC(=O)Nc2ccc(OC)cc2)n1C	1.1	-6	1	1	-6
Cn1cnc([N+](=O)[O-])c1Sc1ncccc1N	1	-4	1.2	1.1	-1
COC(=O)c1cc(-c2ccc(Br)cc2)on1	1.1	-7	0.9	1	-15
COc1ccc(-c2nc(SCc3ccccc3)n(S(C)(=O)=O)n2)cc1	1	1	1	1	62*
N#Cc1c2c(c(-c3ccccc3Cl)[nH]c1=S)CCCC2	1.1	-6	2.4*	1.6	-3
CSC1=NSC2=NC(=O)/C(=C\c3coc4ccccc4c3=O)C(=N)N12	1	3	1.7	1.3	-14
Cc1ccccc1OCc1nnc2c3cnn(C)c3ncn12	1.1	-6	1.1	1.1	55*
CC1N(O)C(c2ccc(Cl)cc2Cl)N(O)C1(C)C (configuration not stated)	1	-2	2*	1.8	-2
COCCn1nnnc1CN1CCSCC1	1	-3	1	1.1	-6
NC(=O)c1cc(C(=O)c2ccc(Cl)cc2)c[nH]1	1	0	1	1	-13
O=[N+]([O-])c1ccc2c(c1)C(N1CCOCC1)/C(=C/COc1ccc(Cl)cc1Cl)O2 (configuration not stated)	1	4	0.8	0.8	-5
CN(C)C(=O)c1cn(-c2ccccc2)nc1-c1cc2ccccc2o1	1	-4	2.5*	1.6	-10
CC1=NN(c2ccccc2)C(=O)/C1=C/C=C/C=C/N(C)C	0.4	55*	0.5	0.5	36
SMILES	TNAP act hi DEA	TNAP inh hi DEA	PMI act hi M6P	PMI activator	TNAP inh noacc
O=c1cc(/N=C/c2coc3c(ccc4ccccc43)c2=O)[nH]c(=S)[nH]1	0.8	24	0.8	1	53*
O=C(Nc1cc(C(=O)N2CCOCC2)ccc1N1CCCC1)c1cccs1	1	-3	2.1*	1.7	-11
COc1ccc(OC)c(/C=N/NC(=O)CC(=O)NCc2ccccc2)c1	1.1	-5	1.1	0.9	-8
CN(CC(=O)N1CCN(Cc2ccccc2)CC1)S(=O)(=O)c1cccc2nsnc12	1	-4	1	0.9	-15
COc1ccc(-c2cc(C(=O)NN)[nH]n2)cc1	0.9	8	1	0.8	93*
COc1ccc2oc(=O)c(/C(C)=N/Nc3ccccc3)cc2c1	1	4	2.5*	1.9	-8
